From article PMC4191598 (Journal of Medicinal Chemistry, 2014)

Tests used:
human TLR8 [1] = target: T1, human TLR8 (Homo sapiens, UniProt Q9NR97); details: earlier observation; cited from earlier work
T1 sequence (Q9NR97 27-1041): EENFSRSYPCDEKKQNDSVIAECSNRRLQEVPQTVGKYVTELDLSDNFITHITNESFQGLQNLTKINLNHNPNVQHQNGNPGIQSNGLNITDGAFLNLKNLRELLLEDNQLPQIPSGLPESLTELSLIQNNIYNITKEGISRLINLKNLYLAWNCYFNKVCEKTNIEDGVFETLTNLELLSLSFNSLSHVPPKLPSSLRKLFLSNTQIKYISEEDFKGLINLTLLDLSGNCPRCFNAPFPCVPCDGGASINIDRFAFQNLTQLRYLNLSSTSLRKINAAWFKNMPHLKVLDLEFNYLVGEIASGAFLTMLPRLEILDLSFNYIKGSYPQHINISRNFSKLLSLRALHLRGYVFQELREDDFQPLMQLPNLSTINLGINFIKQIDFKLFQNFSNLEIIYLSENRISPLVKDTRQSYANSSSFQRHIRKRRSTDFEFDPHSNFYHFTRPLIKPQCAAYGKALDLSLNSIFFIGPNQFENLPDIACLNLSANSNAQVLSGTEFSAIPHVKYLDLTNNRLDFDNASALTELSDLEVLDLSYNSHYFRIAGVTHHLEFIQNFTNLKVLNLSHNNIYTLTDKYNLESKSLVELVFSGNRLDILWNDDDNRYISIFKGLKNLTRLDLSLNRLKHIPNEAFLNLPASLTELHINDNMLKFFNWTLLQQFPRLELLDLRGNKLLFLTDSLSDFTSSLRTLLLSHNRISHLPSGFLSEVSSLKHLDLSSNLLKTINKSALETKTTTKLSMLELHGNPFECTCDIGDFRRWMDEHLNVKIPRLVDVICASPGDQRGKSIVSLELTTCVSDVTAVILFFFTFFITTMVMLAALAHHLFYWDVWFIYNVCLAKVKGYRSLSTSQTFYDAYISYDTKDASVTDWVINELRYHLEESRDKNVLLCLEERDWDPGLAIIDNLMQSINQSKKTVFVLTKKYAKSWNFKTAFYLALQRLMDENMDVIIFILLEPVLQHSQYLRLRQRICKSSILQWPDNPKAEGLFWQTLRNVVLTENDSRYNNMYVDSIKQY

[2] = tested on: human peripheral blood mononuclear cells (hPBMCs); assay: IFN-α induction in human PBMCs; type: cell-based; details: 12 h stimulation, graded concentrations
Outline: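 Fresh PBMCs were isolated on Ficoll–Hypaque gradients from venous blood of consenting donors and plated at 10^5 cells/well. They were stimulated for 12 h with graded concentrations of test compound. Supernatants were collected by centrifugation and assayed in triplicate with high-sensitivity multisubtype IFN-α ELISA.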

human TLR7 = target: T2, human TLR7 (Homo sapiens, UniProt Q9NYK1); assay: Human TLR7 reporter gene assay; type: cell-based; details: for TLR7-agonistic activity (in words): TLR7 reporter gene assay
T2 sequence (Q9NYK1 27-1049): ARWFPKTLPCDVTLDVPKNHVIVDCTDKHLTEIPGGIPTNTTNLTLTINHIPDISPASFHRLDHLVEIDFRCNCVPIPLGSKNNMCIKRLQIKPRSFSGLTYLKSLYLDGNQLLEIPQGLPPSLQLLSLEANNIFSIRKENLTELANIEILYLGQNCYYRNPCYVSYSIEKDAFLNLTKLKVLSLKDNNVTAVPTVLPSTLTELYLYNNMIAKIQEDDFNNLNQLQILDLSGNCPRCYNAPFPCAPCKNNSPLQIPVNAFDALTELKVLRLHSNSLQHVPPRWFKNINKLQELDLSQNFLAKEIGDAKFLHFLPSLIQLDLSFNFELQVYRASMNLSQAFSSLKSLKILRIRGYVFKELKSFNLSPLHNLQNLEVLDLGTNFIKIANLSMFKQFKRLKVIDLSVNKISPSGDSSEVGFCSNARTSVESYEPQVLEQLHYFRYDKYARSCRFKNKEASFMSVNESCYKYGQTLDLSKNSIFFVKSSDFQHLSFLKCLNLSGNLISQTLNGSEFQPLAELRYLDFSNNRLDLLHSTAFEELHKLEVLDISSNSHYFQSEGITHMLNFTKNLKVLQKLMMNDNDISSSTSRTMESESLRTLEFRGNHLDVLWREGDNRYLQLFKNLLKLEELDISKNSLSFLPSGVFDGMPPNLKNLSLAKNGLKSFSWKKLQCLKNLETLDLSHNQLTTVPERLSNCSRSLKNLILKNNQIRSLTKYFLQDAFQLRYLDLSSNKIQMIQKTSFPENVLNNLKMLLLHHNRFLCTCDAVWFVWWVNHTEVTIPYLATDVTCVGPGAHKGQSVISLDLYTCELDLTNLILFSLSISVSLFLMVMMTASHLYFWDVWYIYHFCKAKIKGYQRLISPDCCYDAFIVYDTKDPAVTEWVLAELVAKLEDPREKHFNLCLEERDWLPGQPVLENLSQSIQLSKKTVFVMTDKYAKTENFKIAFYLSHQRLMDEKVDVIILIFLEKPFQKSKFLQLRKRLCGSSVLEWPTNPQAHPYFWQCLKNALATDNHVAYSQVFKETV

human TLR8 [3] = target: T1, human TLR8; assay: Human TLR8 reporter gene assay; type: cell-based; details: for TLR8-agonistic activity (in words): TLR8 reporter gene assay; for TLR7/TLR8 selectivity (in words): TLR7 and TLR8 reporter gene assays
Outline: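 HEK-Blue cells carrying human TLR8, with secreted alkaline phosphatase under NF-κB/AP-1 promoter control, seeded at ~10^5 cells/mL and grown to confluency. Stimulated with graded concentrations of test compound. Supernatant sAP, proportional to NF-κB induction, read spectrophotometrically at 620 nm using an alkaline phosphatase-specific chromogen in the detection medium.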

[4] = tested on: human lymphocytic subsets in whole blood; assay: CD69 up-regulation in lymphocytic subsets, ex vivo whole human blood; type: cell-based; details: 16.5 h

| SMILES | TLR8-agonistic activity (in words) (human TLR8 [3]) | TLR7-agonistic activity (in words) (human TLR7) | further results |
| --- | --- | --- | --- |
| CCCCc1cc2c(o1)c(N)nc1ccccc12 [Compound 5, 2-butylfuro[2,3-c]quinolin-4-amine] | – | – | TLR8 agonism (in words) (human TLR8 [1]): prominent and selective TLR8 agonism |
| CCCCc1nc2c(N)nc3ccccc3c2o1 [Compound 9, 2-Butyloxazolo[4,5-c]quinolin-4-amine] | – | – | IFN-α induction [2]: showed IFN-α inducing ability |
| CCCNc1nc2c(N)nc3ccccc3c2s1 [Compound 11, N^2-Propylthiazolo[4,5-c]quinoline-2,4-diamine] | – | – | EC50 (human TLR7): 0.73 µM; IFN-α induction [2]: showed IFN-α inducing ability |
| CCCNc1nc2c(N)nc3ccccc3c2o1 [Compound 13, N^2-Propyloxazolo[4,5-c]quinoline-2,4-diamine] | entirely devoid of any detectable TLR7- or TLR8-agonistic activity | entirely devoid of any detectable TLR7- or TLR8-agonistic activity | – |
| CCC(=O)Nc1nc2c(N)nc3ccccc3c2s1 [Compound 16, N-(4-Aminothiazolo[4,5-c]quinolin-2-yl)propionamide] | inactive | inactive | – |
| Nc1nc2c(N)nc3ccccc3c2s1 [Compound 17, thiazolo[4,5-c]quinoline-2,4-diamine] | inactive | inactive | – |
| CCCCc1nc2c(s1)c(N)nc1ccccc12 [Compound 22a, 2-Butylthiazolo[5,4-c]quinolin-4-amine] | completely inactive | completely inactive | – |
| CCCCC1CN2C(=N1)C(N)=Nc1ccccc12 (stereo not drawn) [Compound 37, 2-Butyl-1,2-dihydroimidazo[1,2-a]quinoxalin-4-amine] | – | – | TLR7/TLR8 selectivity (in words) (human TLR8 [3]): selective TLR8 agonists |
| CCCCc1cn2c(n1)c(N)nc1ccccc12 [Compound 39, 2-Butylimidazo[1,2-a]quinoxalin-4-amine] | – | – | TLR7/TLR8 selectivity (in words) (human TLR8 [3]): selective TLR8 agonists |
| CCCCn1cc2c(n1)c(N)nc1ccccc12 [Compound 53, 2-Butyl-2H-pyrazolo[3,4-c]quinolin-4-amine] | – | – | CD69 expression in cytokine-induced killer-, natural killer-, T- and B-lymphocytic subsets [4]: dramatically enhanced expression; IFN-α induction [2]: showed IFN-α inducing ability |

Further lines, with some results ahead:

| TLR8-agonistic activity (in words) (human TLR8 [3]) | TLR7-agonistic activity (in words) (human TLR7) | SMILES | further results |
| --- | --- | --- | --- |
| negligibly low TLR8-agonistic activity | – | CCCCc1nc2c(o1)c(N)nc1ccccc12 [Compound 22b, 2-Butyloxazolo[5,4-c]quinolin-4-amine] | – |
| entirely inactive | entirely inactive | CCCCC1CN2C(N)=Nc3ccccc3C2=N1 (stereo not drawn) [Compound 27, 2-Butyl-2,3-dihydroimidazo[1,2-c]quinazolin-5-amine] | – |
| entirely inactive | entirely inactive | CCCCc1cn2c(N)nc3ccccc3c2n1 [Compound 29, 2-Butylimidazo[1,2-c]quinazolin-5-amine] | – |
| inactive | inactive | CCCCc1nc2c3ccccc3nc(N)n2n1 [Compound 33, 2-Butyl[1,2,4]triazolo[1,5-c]quinazolin-5-amine] | – |
| complete loss of activity | complete loss of activity | CCCCc1nc2c(N)nc3ccccc3n2n1 [Compound 46, 2-Butyl[1,2,4]triazolo[1,5-a]quinoxalin-4-amine] | – |
| complete loss of activity | complete loss of activity | CCCCc1nnc2c(N)nc3ccccc3n12 [Compound 49, 1-Butyl[1,2,4]triazolo[4,3-a]quinoxalin-4-amine] | – |
